Source: ChEMBL document CHEMBL1156633, “Discovery of novel and long acting muscarinic acetylcholine receptor antagonists” (J Med Chem, 2008)
Blank lines part the entries; values can stand above or below the compound they belong to. The source made the active and inactive calls. The rule behind the calls is not given here.

What was measured:
[1] = biological target: T1, Muscarinic acetylcholine receptor M2 (Homo sapiens, UniProt P08172); test: Antagonist activity at human muscarinic acetylcholine M2 receptor expressed in CHO cells coexpressed with Gqi5 assessed as inhibition of acetylcholine-induced calcium mobilization by single concentration kinetic FLIPR assay; type: functional, cell-based; details: read-out: pA2 (converted)
T1 sequence (P08172 whole entry): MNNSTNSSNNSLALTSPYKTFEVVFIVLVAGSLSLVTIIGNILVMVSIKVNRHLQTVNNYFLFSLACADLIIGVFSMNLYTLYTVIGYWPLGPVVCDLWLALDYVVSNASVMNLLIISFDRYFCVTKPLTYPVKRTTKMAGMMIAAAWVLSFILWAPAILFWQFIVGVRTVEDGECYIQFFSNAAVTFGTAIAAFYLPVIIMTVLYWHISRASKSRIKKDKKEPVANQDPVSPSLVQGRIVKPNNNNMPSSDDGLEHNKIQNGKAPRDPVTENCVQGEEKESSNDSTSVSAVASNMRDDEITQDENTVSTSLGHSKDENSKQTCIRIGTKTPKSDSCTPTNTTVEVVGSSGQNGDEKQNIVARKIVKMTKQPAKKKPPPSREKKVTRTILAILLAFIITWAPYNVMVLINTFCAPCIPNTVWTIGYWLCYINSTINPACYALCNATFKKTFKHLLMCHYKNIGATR
Method in brief: (§1)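 CHO cells stably expressing the human recombinant muscarinic receptor subtype, in a fluorometric imaging plate reader (FLIPR) assay. Read-out is inhibition of acetylcholine-mediated intracellular Ca2+ mobilization. Results are the mean of at least two determinations.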

[2] = Half life in Sprague-Dawley rat at 2.2 mg/kg, iv and 4.8 mg/kg, po; type: ADME, organism-based; details: in vivo
[3] = Clearance in Sprague-Dawley rat at 2.2 mg/kg, iv and 4.8 mg/kg, po; type: ADME, organism-based; details: in vivo
[4] = Volume of distribution at steady state in Sprague-Dawley rat at 2.2 mg/kg, iv and 4.8 mg/kg, po; type: ADME, organism-based; details: in vivo, read-out: Vdss
[5] = Permeability across artificial membrane; type: ADME; details: PAMPA; read-out: permeability
[6] = Antagonist activity at alpha1 nicotinic acetylcholine receptor; type: functional
[7] = Antagonist activity at alpha3 nicotinic acetylcholine receptor; type: functional
[8] = biological target: Cytochrome P450 2D6 (Homo sapiens, UniProt P10635); test: Inhibition of CYP2D6; type: ADME
[9] = biological target: Cytochrome P450 2C19 (Homo sapiens, UniProt P33261); test: Inhibition of CYP2C19; type: ADME
[10] = biological target: Cytochrome P450 2C9 (Homo sapiens, UniProt P11712); test: Inhibition of CYP2C9; type: ADME
[11] = test system: Mus musculus; test: Inhibition of methacholine-induced bronchoconstriction in conscious BALB/c mouse at 5 ug, intranasally administered as single dose after 5 hrs 15 mins; type: functional, organism-based
Method in brief: (§2)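 Conscious mice given a single intranasal dose of 5 µg/animal, then challenged with methacholine to induce bronchoconstriction. Inhibition of bronchoconstriction was assessed at set times after dosing.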

[12] = test system: Mus musculus; test: Inhibition of methacholine-induced bronchoconstriction in conscious BALB/c mouse at 5 ug, intranasally administered as single dose after 24 hrs; type: functional; design: scale not given: the % may be the effect or the level left; method in brief: as §2
[13] = test system: Mus musculus; test: Inhibition of methacholine-induced bronchoconstriction in conscious BALB/c mouse at 5 ug, intranasally administered as single dose after 48 hrs; type: functional; design: scale not given: the % may be the effect or the level left; method in brief: as §2
[14] = biological target: T2, Muscarinic acetylcholine receptor M1 (Homo sapiens, UniProt P11229); test: Antagonist activity at human muscarinic acetylcholine M1 receptor expressed in CHO cells assessed as inhibition of acetylcholine-induced calcium mobilization by FLIPR assay; type: functional, cell-based
T2 sequence (P11229 whole entry): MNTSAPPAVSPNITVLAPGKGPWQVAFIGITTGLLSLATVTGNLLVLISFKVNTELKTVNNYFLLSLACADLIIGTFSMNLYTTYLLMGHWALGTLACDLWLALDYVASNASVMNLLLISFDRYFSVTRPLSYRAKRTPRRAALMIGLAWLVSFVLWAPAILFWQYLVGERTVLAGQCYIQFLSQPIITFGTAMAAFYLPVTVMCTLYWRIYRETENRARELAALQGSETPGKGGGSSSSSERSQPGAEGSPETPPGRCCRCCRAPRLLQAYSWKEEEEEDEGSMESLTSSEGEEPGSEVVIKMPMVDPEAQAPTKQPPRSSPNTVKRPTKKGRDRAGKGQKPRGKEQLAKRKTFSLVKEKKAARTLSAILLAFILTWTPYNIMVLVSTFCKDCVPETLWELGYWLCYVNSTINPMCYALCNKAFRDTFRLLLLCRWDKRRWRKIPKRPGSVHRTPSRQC
Method in brief: (§3)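 Readout: inhibition of acetylcholine-mediated intracellular Ca2+ mobilization in CHO cells expressing the human receptor subtype, reported as pIC50. Values are the mean of at least two determinations, standard deviation below 0.3 unless otherwise noted.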

[15] = biological target: T1, Muscarinic acetylcholine receptor M2; test: Antagonist activity at human muscarinic acetylcholine M2 receptor expressed in CHO cells coexpressed with Gqi5 assessed as inhibition of acetylcholine-induced calcium mobilization by FLIPR assay; type: functional, cell-based; method in brief: as §3
[16] = biological target: T3, Muscarinic acetylcholine receptor M3 (Homo sapiens, UniProt P20309); test: Antagonist activity at human muscarinic acetylcholine M3 receptor expressed in CHO cells assessed as inhibition of acetylcholine-induced calcium mobilization by FLIPR assay; type: functional, cell-based
Method in brief: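 Readout: inhibition of acetylcholine-mediated intracellular Ca2+ mobilization in CHO cells stably expressing human recombinant M3 receptor, reported as pIC50. Values are the mean of at least two determinations, standard deviation below 0.3 unless otherwise noted.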

[17] = biological target: T2, Muscarinic acetylcholine receptor M1; test: Antagonist activity at human muscarinic acetylcholine M1 receptor expressed in CHO cells assessed as inhibition of acetylcholine-induced calcium mobilization by single concentration kinetic FLIPR assay; type: functional, cell-based; details: read-out: pA2 (converted); method in brief: as §1
[18] = biological target: T3, Muscarinic acetylcholine receptor M3; test: Antagonist activity at human muscarinic acetylcholine M3 receptor expressed in CHO cells assessed as inhibition of acetylcholine-induced calcium mobilization by single concentration kinetic FLIPR assay; type: functional, cell-based; details: read-out: pA2 (converted); method in brief: as §1
[19] = biological target: Muscarinic acetylcholine receptor M1 and M3 (Homo sapiens) (UniProt P20309+P11229); test: Selectivity for human muscarinic acetylcholine M3 receptor over human muscarinic acetylcholine M1 receptor
Method in brief: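 Ratio of M1 to M3 potency from FLIPR functional assays measuring inhibition of acetylcholine-induced intracellular Ca²⁺ mobilization. The M3 assay used CHO cells stably expressing human recombinant M3 receptor; the M1 assay is described only as a FLIPR assay. pIC50 values are the mean of at least two determinations.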

[20] = biological target: T4, Substance-K receptor (Homo sapiens) (UniProt P21452); test: Inhibition of NK2 receptor at 1 uM
T4 sequence (whole entry): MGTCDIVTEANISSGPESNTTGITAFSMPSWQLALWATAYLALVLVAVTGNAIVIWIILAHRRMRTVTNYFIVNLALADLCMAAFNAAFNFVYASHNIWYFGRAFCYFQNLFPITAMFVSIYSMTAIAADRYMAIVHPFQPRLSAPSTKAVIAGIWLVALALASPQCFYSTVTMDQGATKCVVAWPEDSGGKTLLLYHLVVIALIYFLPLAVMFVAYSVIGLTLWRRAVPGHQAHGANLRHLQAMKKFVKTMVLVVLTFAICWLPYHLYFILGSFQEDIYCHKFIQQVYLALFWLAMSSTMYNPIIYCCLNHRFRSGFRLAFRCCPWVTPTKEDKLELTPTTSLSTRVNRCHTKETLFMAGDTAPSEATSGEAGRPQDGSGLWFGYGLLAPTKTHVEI

[21] = test system: Cavia porcellus; test: Inhibition of acetylcholine-induced bronchoconstriction in conscious Dunkin-Hartley guinea pig assessed as enhanced pause at 2.5 ug, intratracheally administered as single dose after 4 hrs
[22] = test system: Cavia porcellus; test: Inhibition of acetylcholine-induced bronchoconstriction in conscious Dunkin-Hartley guinea pig assessed as enhanced pause at 2.5 ug, intratracheally administered as single dose after 24 hrs
[23] = biological target: Muscarinic acetylcholine receptor M3 (Homo sapiens); test: Selectivity for human muscarinic acetylcholine M3 receptor over human muscarinic acetylcholine M2 receptor

Muscarinic acetylcholine receptor M1 and M3 (Homo sapiens), sequence (P20309 whole entry, looked up, one chain of several): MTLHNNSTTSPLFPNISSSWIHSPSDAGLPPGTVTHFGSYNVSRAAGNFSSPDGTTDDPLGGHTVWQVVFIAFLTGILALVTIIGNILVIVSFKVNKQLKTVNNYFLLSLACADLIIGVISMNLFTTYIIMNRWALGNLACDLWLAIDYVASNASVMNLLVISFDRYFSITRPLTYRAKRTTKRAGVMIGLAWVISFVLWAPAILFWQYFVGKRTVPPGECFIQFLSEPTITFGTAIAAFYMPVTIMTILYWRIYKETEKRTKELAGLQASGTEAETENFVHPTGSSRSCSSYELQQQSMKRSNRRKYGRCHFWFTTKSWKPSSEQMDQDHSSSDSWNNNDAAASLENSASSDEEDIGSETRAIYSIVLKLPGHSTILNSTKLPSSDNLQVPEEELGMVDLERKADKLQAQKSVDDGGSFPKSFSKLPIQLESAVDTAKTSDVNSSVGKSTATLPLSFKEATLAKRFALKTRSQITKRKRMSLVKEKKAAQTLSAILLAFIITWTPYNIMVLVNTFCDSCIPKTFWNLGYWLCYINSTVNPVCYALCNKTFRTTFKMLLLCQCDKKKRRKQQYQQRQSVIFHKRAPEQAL
T3 sequence (P20309 whole entry): as the sequence (P20309 whole entry, looked up, one chain of several) above
Cytochrome P450 2C9, sequence (P11712 whole entry): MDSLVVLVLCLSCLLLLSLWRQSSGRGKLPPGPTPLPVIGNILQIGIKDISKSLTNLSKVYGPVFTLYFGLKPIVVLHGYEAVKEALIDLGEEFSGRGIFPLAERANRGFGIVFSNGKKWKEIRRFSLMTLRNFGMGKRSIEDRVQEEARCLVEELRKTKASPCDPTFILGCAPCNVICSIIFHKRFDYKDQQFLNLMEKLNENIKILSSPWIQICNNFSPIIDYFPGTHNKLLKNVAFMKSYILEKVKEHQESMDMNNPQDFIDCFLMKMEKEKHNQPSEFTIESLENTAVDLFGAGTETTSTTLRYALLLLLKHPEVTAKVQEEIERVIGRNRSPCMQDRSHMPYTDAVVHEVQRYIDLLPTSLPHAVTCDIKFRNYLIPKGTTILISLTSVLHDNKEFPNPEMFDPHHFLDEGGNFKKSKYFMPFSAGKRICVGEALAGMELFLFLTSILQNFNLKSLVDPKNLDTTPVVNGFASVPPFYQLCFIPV
Cytochrome P450 2D6, sequence (P10635 whole entry): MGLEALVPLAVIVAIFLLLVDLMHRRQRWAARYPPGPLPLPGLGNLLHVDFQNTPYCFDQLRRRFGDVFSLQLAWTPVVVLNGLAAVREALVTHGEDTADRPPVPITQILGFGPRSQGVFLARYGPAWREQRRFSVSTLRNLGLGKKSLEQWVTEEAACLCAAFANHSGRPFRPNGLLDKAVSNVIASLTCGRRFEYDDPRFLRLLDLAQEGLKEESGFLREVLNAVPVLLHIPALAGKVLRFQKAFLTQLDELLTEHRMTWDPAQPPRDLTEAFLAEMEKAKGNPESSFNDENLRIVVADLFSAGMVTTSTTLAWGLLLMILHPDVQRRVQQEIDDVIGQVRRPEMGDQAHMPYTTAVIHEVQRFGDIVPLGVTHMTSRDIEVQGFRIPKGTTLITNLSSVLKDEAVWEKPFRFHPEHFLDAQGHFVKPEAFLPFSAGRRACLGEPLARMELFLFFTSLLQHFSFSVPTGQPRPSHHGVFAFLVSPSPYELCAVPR
Cytochrome P450 2C19, sequence (P33261 whole entry): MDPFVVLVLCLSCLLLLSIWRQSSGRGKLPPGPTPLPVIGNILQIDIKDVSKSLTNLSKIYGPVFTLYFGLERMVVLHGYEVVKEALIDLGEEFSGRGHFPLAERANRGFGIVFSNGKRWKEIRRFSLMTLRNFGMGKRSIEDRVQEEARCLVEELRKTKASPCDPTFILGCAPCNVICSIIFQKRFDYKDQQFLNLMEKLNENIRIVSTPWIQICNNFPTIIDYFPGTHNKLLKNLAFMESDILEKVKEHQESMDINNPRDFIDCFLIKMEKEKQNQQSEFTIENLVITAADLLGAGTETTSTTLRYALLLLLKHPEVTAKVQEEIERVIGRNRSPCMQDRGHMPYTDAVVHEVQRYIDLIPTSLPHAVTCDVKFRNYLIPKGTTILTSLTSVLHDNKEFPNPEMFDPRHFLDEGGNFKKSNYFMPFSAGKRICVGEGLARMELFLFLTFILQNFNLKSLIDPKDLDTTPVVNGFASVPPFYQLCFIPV

SMILES: CCOC(=O)c1ccc(NC(=O)N[C@H](Cc2ccc(O)cc2)C(=O)N[C@H]2CCN(Cc3ccc(O)cc3)C2)cc1
- IC50 [14]: 12600 nM
- IC50 [15]: 5010 nM
- IC50 [16]: 3160 nM

SMILES: CCOC(=O)c1ccc(NC(=O)N[C@H](Cc2ccc(O)cc2)C(=O)N[C@@H]2CCN(Cc3ccc(O)cc3)C2)cc1
- IC50 [14]: 20000 nM
- IC50 [15]: 20000 nM
- IC50 [16]: 20000 nM

SMILES: CCOC(=O)c1ccc(NC(=O)N[C@@H](Cc2ccc(O)cc2)C(=O)N[C@H]2CCN(Cc3ccc(O)cc3)C2)cc1
- IC50 [14]: 1000 nM
- IC50 [15]: 126 nM
- IC50 [16]: 15.8 nM
- Selectivity ratio [19]: 80

SMILES: CCOC(=O)c1ccc(NC(=O)N[C@@H](Cc2ccc(O)cc2)C(=O)NC2CCN(Cc3ccc(O)cc3)C2)cc1 (stereo not given in full)
- IC50 [14]: 2000 nM
- IC50 [15]: 158 nM
- IC50 [16]: 20 nM
- Selectivity ratio [19]: 100

More lines, main results first:

- Kb [1]: 1 nM
- half-life [2]: 1.1 h
- clearance [3]: 15 mL/min/kg
- Vd [4]: 0.55 L/kg
- Papp [5]: < 0.3 ×10⁻⁶ cm/s
- pIC50 [6]: 6.1
- pIC50 [7]: 6.1
- IC50 [8]: 3980 nM
- IC50 [9]: > 10000 nM
- IC50 [10]: > 10000 nM
SMILES: CC(C)OC(=O)c1ccc(NC(=O)N[C@@H](Cc2ccc(O)cc2)C(=O)N[C@H]2CCC[N+](C)(Cc3cccc(O)c3)C2)cc1.[I-] (stereo not given in full)
- Activity [11]: Active
- Activity [12]: > 80%
- Activity [13]: > 30%

- Kb [17]: 0.316 nM
- Kb [1]: 0.2 nM
- Kb [18]: 0.0126 nM
- Selectivity ratio [19]: 25
- inhibition [20]: 74%
SMILES: Cc1cn2cc(CNC(=O)[C@H](Cc3ccc(O)cc3)NC(=O)Nc3ccc(C(=O)OC4CCCCC4)s3)[n+](Cc3ccc4ccccc4c3)c2s1.[I-]
- inhibition (INH) [21]: 93%
- inhibition (INH) [22]: 88%

- Kb [17]: 0.794 nM
- Kb [1]: 1.58 nM
- Kb [18]: 0.0251 nM
- pA2 [23]: 10.6
- Selectivity ratio [19]: 30
SMILES: Cc1cn2cc(CNC(=O)[C@H](Cc3ccc(O)cc3)NC(=O)Nc3ccc(C(=O)OC(C)C)cc3)[n+](Cc3ccc4ccccc4c3)c2s1.O=C([O-])C(F)(F)F
- Activity [11]: Active
- Activity [12]: > 80%
- Activity [13]: > 60%

- IC50 [14]: 3980 nM
- IC50 [15]: 1580 nM
- IC50 [16]: 1580 nM
SMILES: CCOC(=O)c1ccc(NC(=O)N[C@@H](Cc2ccc(O)cc2)C(=O)N[C@@H]2CCN(Cc3ccc(O)cc3)C2)cc1
